Measured values collected from several papers.
Each line is one published result; the experiments were not run side by side.
Target: 3-phosphoinositide-dependent protein kinase 1 (PDPK1, Homo sapiens, UniProt O15530)

| Structure (SMILES) | assay | conditions | inhibition |
| --- | --- | --- | --- |
| COc1cc2ncnc(Nc3ccc(Oc4ccccc4)c(C)c3C)c2cc1OC | enzyme activity, inhibitor | 1 µM | -2% |
| CNC(=O)c1cc(Oc2ccc(NC(=O)Nc3ccc(Cl)c(C(F)(F)F)c3)cc2)ccn1 | enzyme activity, inhibitor | 10 µM | 8% |
| C=CC(=O)Nc1cc(Nc2nccc(Nc3cc(Cl)c(F)cc3C(C)(C)O)n2)c(OC)cc1N1CC[C@@H](N(C)C)C1 | enzyme activity, inhibitor | 1 µM | -2% |
| Cc1ccc(Nc2nccc(N(C)c3ccc4c(C)n(C)nc4c3)n2)cc1S(N)(=O)=O | enzyme activity, inhibitor | 10 µM | 34% |
| CN(C)C1CCN(CC#Cc2nn(C3CCCC3)c3nc(NCc4ccccc4)ncc23)C1 (stereo not drawn) | enzyme activity, inhibitor, FRET | 0.1 µM | 0% |
| CCCS(=O)(=O)Nc1ccc(F)c(C(=O)c2c[nH]c3ncc(-c4ccc(Cl)cc4)cc23)c1F | enzyme activity, inhibitor | 1 µM | < 10% |
| c1ccc(CNc2nc(N3CCOc4ccccc43)nc3c2CCCC3)cc1 | target engagement in cells, inhibitor, chemoproteomics | 20 mM | -11.8% |
| CC(C)COc1cccc(Cl)c1-c1cc2cnc(N)nc2nc1N1C[C@@H]2[C@@H](N)[C@@H]2C1 | enzyme activity, inhibitor, FRET | 25 µM | 0% |
| CC/C(=N\NC(=O)NCc1cccc(O)c1)c1ccc(O)c(C)c1O | enzyme activity, inhibitor | 0.1 µM | -1.2% |
| CS(=O)(=O)Nc1cccc(-c2csc(NC(=O)CSc3nc4nccnc4c(=O)n3CCc3ccccc3)n2)c1 | enzyme activity, inhibitor | 10 µM | 7% |
| CN1CC(Oc2cnc(C#N)cc2-c2ccn3nc(NC(=O)C4CC4)cc3c2)C1 | enzyme activity, inhibitor | 1 µM | 12% |
| CCN(CC)CCNC(=O)c1c(C)[nH]c(/C=C2\C(=O)Nc3ccc(F)cc32)c1C | binding, competition with immobilised ligand | 10 µM | 71% |
